Among the data in publication PMC7199890 (European journal of medicinal chemistry, 2019) are hA1/hA2A, hA1/hA3 and hA2A/hA3 values, retold here.

The target of one experiment is hA2AAR (Homo sapiens, UniProt P29274). The experiment in a line: Radioligand binding. Conditions: selectivity ratio of Ki values.
The next experiment concerns the target T1, hA3AR (Homo sapiens, UniProt P0DMS8).
T1 sequence (P0DMS8 1-318): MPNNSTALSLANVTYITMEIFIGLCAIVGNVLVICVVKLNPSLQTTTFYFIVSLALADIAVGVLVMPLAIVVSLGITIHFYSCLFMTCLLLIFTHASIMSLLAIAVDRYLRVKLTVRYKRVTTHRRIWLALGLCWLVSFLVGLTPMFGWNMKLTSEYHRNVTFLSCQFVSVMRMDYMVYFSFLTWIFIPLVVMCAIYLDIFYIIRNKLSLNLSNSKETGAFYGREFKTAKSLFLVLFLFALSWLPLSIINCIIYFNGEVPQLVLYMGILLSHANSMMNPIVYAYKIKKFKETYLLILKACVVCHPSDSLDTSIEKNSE
Briefly: Radioligand binding. Conditions: selectivity ratio of Ki values. Summed up:
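Displacement of [125I]AB-MECA binding on membranes from CHO cells expressing recombinant hA3AR. […] ADA (3 units/mL) was present during membrane preparation, a 30 min 30 °C preincubation and radioligand incubation. DMSO was ≤2% final. At least six competitor concentrations spanning 3 log units were used. Incubations ended by GF/B filtration and three rinses.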

Several values for one entry are separate records, joined by “and”; a condition that tells them apart may be missing. Identical values can stand only once. Counter-ions that a name gives are not always drawn.

Chain of hA2AAR (P29274 whole entry): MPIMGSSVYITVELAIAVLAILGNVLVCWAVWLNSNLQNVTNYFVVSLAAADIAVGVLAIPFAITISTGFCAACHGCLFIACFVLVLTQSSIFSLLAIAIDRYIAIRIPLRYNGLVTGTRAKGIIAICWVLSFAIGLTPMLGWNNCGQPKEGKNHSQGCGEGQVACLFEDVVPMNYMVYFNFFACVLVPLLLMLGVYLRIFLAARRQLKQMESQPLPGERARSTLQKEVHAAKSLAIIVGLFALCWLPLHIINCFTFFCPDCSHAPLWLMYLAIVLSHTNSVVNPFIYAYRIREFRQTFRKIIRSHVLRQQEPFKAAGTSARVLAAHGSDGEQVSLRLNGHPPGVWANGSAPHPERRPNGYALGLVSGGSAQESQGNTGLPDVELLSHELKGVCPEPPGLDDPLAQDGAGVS

For the compound `Cn1cc2c(nc(NC(=O)Nc3ccc(CC(=O)O)cc3)n3nc(-c4ccco4)nc23)n1` [Compound 3, 2-(4-(3-(2-(furan-2-yl)-8-methyl-8H-pyrazolo [4,3-e] [1,2,4]triazolo[1,5-c]pyrimidin-5-yl)ureido)phenyl)acetic acid], the hA1/hA2A on hA2AAR is on record as >10.
In the case of `Cn1cc2c(nc(NC(=O)Nc3ccc(CC(=O)NCCCNC(=O)OC(C)(C)C)cc3)n3nc(-c4ccco4)nc23)n1` [Compound 4, tert-Butyl (3-(2-(4-(3-(2-(furan-2-yl)-8-methyl-8H-pyrazolo [4,3-e][1,2,4]triazolo[1,5-c]pyrimidin-5-yl)ureido)phenyl)acetamido)propyl)carbamate], at hA3AR, the hA1/hA3 was >3636 and the hA2A/hA3 came to 54.5. The hA1/hA2A on hA2AAR was >66.
For `Cn1cc2c(nc(NC(=O)Nc3ccc(CC(=O)NCCCCNC(=O)OC(C)(C)C)cc3)n3nc(-c4ccco4)nc23)n1` [Compound 5, tert-Butyl (4-(2-(4-(3-(2-(furan-2-yl)-8-methyl-8H-pyrazolo [4,3-e][1,2,4]triazolo[1,5-c]pyrimidin-5-yl)ureido)phenyl)acetamido)butyl)carbamate] the same measures were >2890, 88 and >33.
`Cn1cc2c(nc(NC(=O)Nc3ccc(CC(=O)NCCCCCNC(=O)OC(C)(C)C)cc3)n3nc(-c4ccco4)nc23)n1` [Compound 6, tert-Butyl (5-(2-(4-(3-(2-(furan-2-yl)-8-methyl-8H-pyrazolo [4,3-e][1,2,4]triazolo[1,5-c]pyrimidin-5-yl)ureido)phenyl)acetamido)pentyl)carbamate]: on hA3AR, the hA1/hA3 is on record as >2237 and the hA2A/hA3 is listed as 84.1. Besides, the hA1/hA2A at hA2AAR is given as >26.5.
For `Cn1cc2c(nc(NC(=O)Nc3ccc(CC(=O)NCCOCCOCCNC(=O)OC(C)(C)C)cc3)n3nc(-c4ccco4)nc23)n1` [Compound 7, tert-Butyl (2-(2-(2-(2-(4-(3-(2-(furan-2-yl)-8-methyl-8H-pyrazolo[4,3-e][1,2,4]triazolo[1,5-c]pyrimidin-5-yl)ureido)phenyl)acetamido)ethoxy)ethoxy)ethyl)carbamate], in that order: >133.6, 6.1 and >22.
Take `Cn1cc2c(nc(NC(=O)Nc3ccc(CC(=O)NCCCOCCOCCOCCCNC(=O)OC(C)(C)C)cc3)n3nc(-c4ccco4)nc23)n1` [Compound 8, tert-Butyl (1-(4-(3-(2-(furan-2-yl)-8-methyl-8H-pyrazolo [4,3-e][1,2,4]triazolo[1,5-c]pyrimidin-5-yl)ureido)phenyl)-2-oxo-7,10,13-trioxa-3-azahexadecan-16-yl)carbamate]: on hA3AR, the hA1/hA3 is given as >121.3 and the hA2A/hA3 was determined as 3.9. At hA2AAR, the hA1/hA2A is >30.5.
Take `Cn1cc2c(nc(NC(=O)Nc3ccc(CC(=O)NCCCN)cc3)n3nc(-c4ccco4)nc23)n1` [Compound 9, N-(3-aminopropyl)-2-(4-(3-(2-(furan-2-yl)-8-methyl-8H-pyrazolo[4,3-e][1,2,4]triazolo[1,5-c]pyrimidin-5-yl)ureido)phenyl) acetamide trifluoroacetate salt]: at hA3AR, the hA1/hA3 is listed as >1240 and the hA2A/hA3 came out at 21.7. Besides, the hA1/hA2A on hA2AAR is reported as >57.
On to `Cn1cc2c(nc(NC(=O)Nc3ccc(CC(=O)NCCCCN)cc3)n3nc(-c4ccco4)nc23)n1` [Compound 10, N-(4-aminobutyl)-2-(4-(3-(2-(furan-2-yl)-8-methyl-8H-pyrazolo[4,3-e][1,2,4]triazolo[1,5-c]pyrimidin-5-yl)ureido)phenyl) acetamide trifluoroacetate salt], for which, at hA3AR, the hA1/hA3 is >1666 and the hA2A/hA3 is listed as 28.6. For the same compound, on hA2AAR, the hA1/hA2A is on record as >58.
Regarding `Cn1cc2c(nc(NC(=O)Nc3ccc(CC(=O)NCCCCCN)cc3)n3nc(-c4ccco4)nc23)n1` [Compound 11, N-(5-aminopentyl)-2-(4-(3-(2-(furan-2-yl)-8-methyl-8H-pyrazolo[4,3-e][1,2,4]triazolo[1,5-c]pyrimidin-5-yl)ureido)phenyl) acetamide trifluoroacetate salt], at hA3AR, the hA1/hA3 is listed as >3759 and the hA2A/hA3 was determined as 76.3. In addition, the hA1/hA2A at hA2AAR was >49.
As for `Cn1cc2c(nc(NC(=O)Nc3ccc(CC(=O)NCCOCCOCCN)cc3)n3nc(-c4ccco4)nc23)n1.O=C(O)C(F)(F)F` [Compound 12, 2-(2-(2-(2-(4-(3-(2-(furan-2-yl)-8-methyl-8H-pyrazolo[4,3-e][1,2,4]triazolo[1,5-c]pyrimidin-5-yl)ureido)phenyl)acetamido)ethoxy)ethoxy)ethanamine trifluoroacetate salt], at hA3AR, the hA1/hA3 is recorded as >520 and the hA2A/hA3 was determined as 14. In addition, the hA1/hA2A on hA2AAR is on record as >37.4.
Regarding `Cn1cc2c(nc(NC(=O)Nc3ccc(CC(=O)NCCCOCCOCCOCCCN)cc3)n3nc(-c4ccco4)nc23)n1.O=C(O)C(F)(F)F` [Compound 13, N-(3-(2-(2-(3-aminopropoxy)ethoxy)ethoxy)propyl)-2-(4-(3-(2-(furan-2-yl)-8-methyl-8H-pyrazolo[4,3-e][1,2,4]triazolo[1,5-c]pyrimidin-5-yl)ureido)phenyl)acetamide trifluoroacetate salt], on hA3AR, the hA1/hA3 is reported as >970 and the hA2A/hA3 is 30.3. Besides, the hA1/hA2A at hA2AAR is given as >30.
For `C#CCCCC(=O)Nc1nc2nn(C)cc2c2nc(-c3ccco3)nn12` [Compound 20, N-(2-(furan-2-yl)-8-methyl-8H-pyrazolo[4,3-e][1,2,4]triazolo[1,5-c]pyrimidin-5-yl)hex-5-ynamide], the hA2A/hA3 on hA3AR stood at 48.4.
With `C#CCCCCC(=O)Nc1nc2nn(C)cc2c2nc(-c3ccco3)nn12` [Compound 21, N-(2-(furan-2-yl)-8-methyl-8H-pyrazolo[4,3-e][1,2,4]triazolo[1,5-c]pyrimidin-5-yl)hept-6-ynamide], on hA3AR, the hA1/hA3 was 122 and 122.7; the hA2A/hA3 came to 20.7. Besides, the hA1/hA2A at hA2AAR is reported as 5.9.
Regarding `C#CCCCCCC(=O)Nc1nc2nn(C)cc2c2nc(-c3ccco3)nn12` [Compound 22, N-(2-(furan-2-yl)-8-methyl-8H-pyrazolo[4,3-e][1,2,4]triazolo[1,5-c]pyrimidin-5-yl)oct-7-ynamide], at hA3AR, the hA1/hA3 is >781 and the hA2A/hA3 is given as 37.6. For the same compound, at hA2AAR, the hA1/hA2A is >20.7.
